Measurements as given in ChEMBL document CHEMBL3112497, “Functionally Optimized Neuritogenic Farinosone C Analogs: SAR-Study and Investigations on Their Mode of Action” (ACS Med Chem Lett, 2014).
Active and inactive are the calls of the source. The calls are words filed in the database; no cut-off is given here.

How the values were obtained:
PC-12 [1] = assay: Neuritogenic activity in rat PC12 cells assessed as induction of neuronal differentiation at 20 uM after 2 days by Giemsa staining-based phase contrast microscopic analysis; assay type: functional, cell-based
In short: (§1)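 PC12 neurite outgrowth assay (modified procedure) with 2-day incubation; compounds at 50, 20, 10, 5 or 1 μM. Positive control NGF 20 ng mL-1, solvent control DMSO 0.1%. Mean ± SEM, n = 3; unpaired t test, 95% confidence interval.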

[2] = target: T1, Fatty-acid amide hydrolase 1 (Homo sapiens) (UniProt O00519); assay: Inhibition of FAAH (unknown origin) at 1 uM
T1 sequence (whole entry): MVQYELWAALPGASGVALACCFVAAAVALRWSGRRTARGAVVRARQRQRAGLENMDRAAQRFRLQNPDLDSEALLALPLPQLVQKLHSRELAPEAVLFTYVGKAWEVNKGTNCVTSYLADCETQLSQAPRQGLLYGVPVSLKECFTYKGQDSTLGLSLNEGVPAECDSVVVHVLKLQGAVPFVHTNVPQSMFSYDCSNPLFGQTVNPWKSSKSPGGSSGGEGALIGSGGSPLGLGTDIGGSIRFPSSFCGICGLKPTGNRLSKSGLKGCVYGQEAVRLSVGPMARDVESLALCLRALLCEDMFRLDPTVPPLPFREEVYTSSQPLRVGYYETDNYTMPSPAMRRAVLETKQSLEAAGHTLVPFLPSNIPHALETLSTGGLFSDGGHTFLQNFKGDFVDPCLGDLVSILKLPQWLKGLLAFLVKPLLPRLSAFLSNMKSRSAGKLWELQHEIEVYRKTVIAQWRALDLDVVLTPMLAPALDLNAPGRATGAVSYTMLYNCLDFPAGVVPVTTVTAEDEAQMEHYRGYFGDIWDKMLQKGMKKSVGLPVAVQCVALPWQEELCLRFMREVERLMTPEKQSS
In short: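 FAAH activity measured with compounds at 1 μM.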

U-937 [3] = assay: Inhibition of anandamide membrane transporter in human U937 cells assessed as inhibition of [3H]-AEA uptake at 10 uM preincubated for 10 to 30 mins followed by [3H]-AEA addition measured after 5 mins by liquid scintillation counting analysis relative to control; assay type: cell-based
PC-12 [4] = assay: Neuritogenic activity in rat PC12 cells assessed as induction of neuronal differentiation at 50 uM after 2 days by Giemsa staining-based phase contrast microscopic analysis; assay type: functional, cell-based; in short: as §1
[5] = Inhibition of anandamide membrane transporter in human U937 cells assessed as inhibition of [3H]-AEA uptake preincubated for 10 to 30 mins followed by [3H]-AEA addition measured after 5 mins by liquid scintillation counting analysis; assay type: cell-based; details: u-937
In short: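 [3H]AEA transport in human U937 leukemic monocyte lymphoma cells; EC50 and maximal inhibition taken from concentration-dependent curves, n = 3–5.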

PC-12 [6] = assay: Neuritogenic activity in rat PC12 cells assessed as induction of neuronal differentiation at 10 uM after 2 days by Giemsa staining-based phase contrast microscopic analysis; assay type: functional, cell-based; in short: as §1
[7] = Cytotoxicity against rat PC12 cells at 50 uM; assay type: cell-based; details: pc-12, 50 µM
PC-12 [8] = assay: Neuritogenic activity in rat PC12 cells assessed as induction of neuronal differentiation at 1 uM after 2 days by Giemsa staining-based phase contrast microscopic analysis; assay type: functional, cell-based; in short: as §1
[9] = Cytotoxicity against rat PC12 cells at 1 uM; assay type: cell-based; details: pc-12, 1 µM
[10] = Cytotoxicity against rat PC12 cells at 10 uM; assay type: cell-based; details: pc-12, 10 µM
PC-12 [11] = assay: Neuritogenic activity in rat PC12 cells assessed as induction of neuronal differentiation at 5 uM after 2 days by Giemsa staining-based phase contrast microscopic analysis; assay type: functional, cell-based; in short: as §1
U-937 [12] = assay: Potency index, ratio of UCM707 EC50 to compound EC50 for anandamide membrane transporter in human U937 cells; assay type: cell-based
PC-12 [13] = assay: Neuritogenic activity in rat PC12 cells in presence of CB1 antagonist rimonabant/AM251; assay type: functional, cell-based
In short: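 PC12 cells co-treated with the CB1 antagonists rimonabant (1 μM and 100 nM) or AM251 (3 μM and 100 nM) alongside the differentiation-inducing compound, in the neurite outgrowth assay.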

Cannabinoid receptor 1 = Cannabinoid receptor 1 (Homo sapiens, UniProt P21554); assay: Displacement of [3H]-CP55940 from human CB1 receptor expressed in CHO cell membranes after 90 mins by scintillation counting analysis
Cannabinoid receptor 1, sequence (P21554 whole entry): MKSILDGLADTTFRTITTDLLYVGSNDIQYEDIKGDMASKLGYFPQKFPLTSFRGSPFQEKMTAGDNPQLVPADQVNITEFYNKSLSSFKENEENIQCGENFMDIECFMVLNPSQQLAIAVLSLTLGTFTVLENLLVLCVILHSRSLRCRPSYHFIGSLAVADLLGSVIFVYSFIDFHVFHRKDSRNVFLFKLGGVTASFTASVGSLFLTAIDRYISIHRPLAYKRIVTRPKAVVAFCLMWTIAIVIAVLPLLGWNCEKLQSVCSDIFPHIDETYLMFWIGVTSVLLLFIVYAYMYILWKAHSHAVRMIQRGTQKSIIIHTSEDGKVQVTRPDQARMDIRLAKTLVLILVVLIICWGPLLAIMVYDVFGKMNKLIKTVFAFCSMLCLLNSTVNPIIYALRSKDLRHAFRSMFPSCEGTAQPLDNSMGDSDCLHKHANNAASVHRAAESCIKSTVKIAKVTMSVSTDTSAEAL
In short: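 Membranes from CHO cells stably transfected with human CB1 incubated 90 min at 30 °C with varying compound concentrations and 0.5 nM [3H]-CP55940; WIN55,212-2 as positive control. Mean ± SD, n = 2–3.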

PC-12 [14] = assay: Neuritogenic activity in rat PC12 cells at 100 nM; assay type: functional, cell-based

SMILES: CC(/C=C/C(=O)NC(CO)Cc1ccc(O)cc1)=C\C(C)CC(=O)O (configuration not stated)
- Activity (PC-12 [1]): Active

SMILES: CCC(=O)N[C@@H](Cc1ccc(O)cc1)C(=O)O
- inhibition [2]: Active
- inhibition (U-937 [3]): 20%
- Activity (PC-12 [4]): Active

SMILES: O=C(CCCCCCCCCCCCCCO)N[C@H](CO)Cc1ccc(O)cc1
- Imax (U-937 [3]): 73%
- EC50 [5]: 757 nM
- Activity (PC-12 [6]): inactive

SMILES: CCC(=O)NCCc1ccc(O)cc1
- Activity [7]: Toxic
- Activity (PC-12 [4]): inactive

SMILES: O=C(CCCCCCCO)N[C@H](CO)Cc1ccc(O)cc1
- inhibition [2]: Active
- inhibition (U-937 [3]): 20%
- Activity (PC-12 [6]): Active
- Activity (PC-12 [4]): Active

SMILES: CCC(=O)N[C@H](COC(=O)CC)Cc1ccc(O)cc1
- Activity (PC-12 [4]): inactive

SMILES: CC(C)(C)C(=O)N[C@H](CO)Cc1ccc(O)cc1
- Activity (PC-12 [4]): inactive

SMILES: CCCCC/C=C\C/C=C\CCCCCCCCN[C@H](CO)Cc1ccc(O)cc1
- Imax (U-937 [3]): 51%
- EC50 [5]: 975 nM
- Activity (PC-12 [8]): inactive
- Activity [9]: Non-toxic
- Activity [10]: Toxic

SMILES: CCC(=O)N[C@H](COC)Cc1ccc(O)cc1
- Activity (PC-12 [4]): inactive

SMILES: O=C(CCC(=O)N[C@@H](CO)Cc1ccc(O)cc1)N[C@H](CO)Cc1ccc(O)cc1
- inhibition [2]: Active
- inhibition (U-937 [3]): 20%
- Activity (PC-12 [4]): Active

SMILES: CCC(=O)N[C@@H](CO)Cc1ccc(O)cc1
- Activity (PC-12 [4]): inactive

SMILES: CCCCC/C=C\C/C=C\C/C=C\C/C=C\CCCC(=O)NCCc1ccoc1
- Imax (U-937 [3]): 80%
- EC50 [5]: 1800 nM

SMILES: CCC(=O)N[C@H](CO)Cc1ccc(OC(=O)CC)cc1
- Activity (PC-12 [4]): inactive

SMILES: CC/C=C\C/C=C\C/C=C\CCCCCCCCN[C@H](CO)Cc1ccc(O)cc1
- Imax (U-937 [3]): 60%
- EC50 [5]: 966 nM
- Activity (PC-12 [8]): inactive
- Activity [9]: Non-toxic
- Activity [10]: Toxic

SMILES: CCC(=O)N[C@H](COC)Cc1ccc(OC)cc1
- inhibition [2]: Active
- inhibition (U-937 [3]): 20%
- Activity (PC-12 [4]): inactive

SMILES: O=C(CCCc1cn(C23CC4CC(CC(C4)C2)C3)nn1)N[C@H](CO)Cc1ccc(O)cc1
- Activity (PC-12 [4]): inactive

SMILES: O=C(N[C@H](CO)Cc1ccc(O)cc1)c1ccccc1
- inhibition [2]: Active
- inhibition (U-937 [3]): 20%
- Activity [7]: Non-toxic

SMILES: CCC(=O)N[C@H](CO)Cc1ccccc1
- Activity (PC-12 [4]): inactive

SMILES: CC(C)C(=O)N[C@H](CO)Cc1ccc(O)cc1
- Activity (PC-12 [4]): inactive

SMILES: CCC(=O)NCCc1ccc(O)c(O)c1
- Activity (PC-12 [11]): inactive
- Activity [7]: Toxic

SMILES: CCC(=O)N[C@H](CO)Cc1ccc(O)cc1
- Activity (PC-12 [4]): Active

SMILES: CCCCCCCCC(=O)N[C@H](CO)Cc1ccc(O)cc1
- Activity (PC-12 [4]): inactive

SMILES: CCCCCCCCCCCCCCCCN[C@H](CO)Cc1ccc(O)cc1
- Activity (PC-12 [8]): inactive
- Activity [9]: Non-toxic
- Activity [10]: Toxic

SMILES: CCC(=O)N[C@H](CO)Cc1ccc(OC)cc1
- Activity (PC-12 [4]): inactive

SMILES: CCCCC/C=C\C/C=C\CCCCCCCC(=O)N[C@H](CO)Cc1ccc(O)cc1
- Ratio EC50 (U-937 [12]): 10
- Imax (U-937 [3]): 52%
- EC50 [5]: 228 nM
- Activity (PC-12 [13]): Active
- Ki (Cannabinoid receptor 1): 810 nM
- Activity (PC-12 [6]): Active

SMILES: CCCCC/C=C\C/C=C\C/C=C\C/C=C\CCC(C)C(=O)NCCF (configuration not stated)
- Activity (PC-12 [14]): inactive

SMILES: CCCN[C@H](CO)Cc1ccc(O)cc1
- Activity (PC-12 [4]): inactive

SMILES: OCCCCCCCCCCCCCCCN[C@H](CO)Cc1ccc(O)cc1
- Ki (Cannabinoid receptor 1): 530 nM
- Activity (PC-12 [8]): inactive
- Activity [9]: Non-toxic
- Activity [10]: Toxic
